Sampled rows, rich in hits. Any-hit rate of the full collection: about 2.9%.
IMP-1 inh: inhibitors of Pseudomonas aeruginosa IMP-1 metallo-beta-lactamase; actives 0.45% (n = 290,000); inhibition, % at 5.6 µM; purified IMP-1, nitrocefin hydrolysis, epi-absorbance fluorescence; AID 1556;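 active = inhibition above the mean plus 3 SD of all compounds in the same screening run, cut at about 4.5% in these data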;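 note: 0% = IMP-1 with DMSO and 100% = DMSO wells lacking enzyme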
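System: purified recombinant IMP-1 beta-lactamase. Medium: Zinc- and detergent-supplemented HEPES buffer, pH 7.1. Compound: one 5.6 µM dose […]. Schedule: 15 min preincubation plus 25 min reaction at 25 °C. Technique: Epi-absorbance fluorescence, 480 nm excitation, 530 nm emission.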
UBC9 SUMO inh: blocks human SUMOylation mediated by UBC9. inhibition, % at 35 µM. AID 2006. HTRF SUMOylation assay, SAE1/SAE2 + UBC9, in vitro. actives 0.36% (n = 290,000); in the data active = inhibition above about 50%, passing the limit was not always enough
Target sequence (P63279 whole entry, looked up): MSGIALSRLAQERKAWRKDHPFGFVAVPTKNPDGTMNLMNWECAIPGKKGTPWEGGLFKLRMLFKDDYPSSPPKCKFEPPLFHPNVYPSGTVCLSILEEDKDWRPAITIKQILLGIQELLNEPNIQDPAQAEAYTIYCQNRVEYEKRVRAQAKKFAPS
FID counter: fluorescent intercalator displacement, NS3 helicase counter-screen; DNA fluorescent intercalator displacement, fluorescence; inhibition, % at 7.9 µM; actives 0.17% (n = 290,000); AID 1845; in the data active = inhibition above about 37%;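 note: 0% = vehicle and 100% = reference compound; higher means more ethidium bromide displaced from hairpin DNA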
VIM-2 inh: blocks Pseudomonas aeruginosa VIM-2 metallo-beta-lactamase | purified VIM-2, nitrocefin hydrolysis, epi-absorbance fluorescence | inhibition, % at 5.6 µM | actives 0.89% (n = 290,000);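 active = inhibition above the mean of all tested compounds plus 3 SD, cutoff set per screening run, cut at about 7.5% in these data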;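 note: red hydrolysis product quenches plate fluorescence so inhibitors raise well fluorescence; 0% = enzyme with DMSO and 100% = DMSO without enzyme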
Mot1-301 SUMO: SUMOylation pathway inhibition by Mot1-301 growth rescue | actives 1% (n = 320,000) | S. cerevisiae Mot1-301 growth rescue, ATP luminescence, 38.5C; percent above DMSO median, 100 means doubled | growth rescue, % at 18.8 µM | AID 2716;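 active = every valid replicate shows activation above 250% relative to neutral control wells; inactive = the rest, any valid replicate at or below 250%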;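 note: OY570 slx delta 5 strain wells were the positive control but not used for scaling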
NALP1 inh: inhibitors of NALP1 inflammasome in yeast. inhibition, % at 10 µM. actives 0.61% (n = 280,000). S. cerevisiae NALP1/ASC/caspase-1 growth, X-gal OD620, 72 h; in the data active = inhibition mostly above about 24%, no sharp cut-off; inactive = mostly below about 32%
* marks the source's active call; other numbers are inactive results; / = no result shown.

SMILES | IMP-1 inh | UBC9 SUMO inh | FID counter | VIM-2 inh | Mot1-301 SUMO | NALP1 inh
CC(=O)Nc1cccc(NC(=O)Cc2cccs2)c1 | -3 | 5 | -3 | -3 | 7 | 3
CCS(=O)(=O)Nc1cccc(-c2ccc3nnc(-c4cccnc4)n3n2)c1 | -2 | / | -11 | 8.9* | 213 | -4
CCN(CC)CCCN(Cc1cc2cc3c(cc2[nH]c1=O)OCO3)C(=O)Nc1ccccc1OC | 0 | 8 | 20 | -1 | -5 | 31
CCOc1ccc(NCc2cccn2-c2nnc(N3CCC(C(=O)NCCCN4CCCCC4C)CC3)s2)cc1 (centres undefined) | -3 | 11 | 26 | -3 | -10 | 7
CN(C)c1ccc(NC(=O)CN2CCC(O)(c3ccccc3)CC2)cc1 | -4 | 15 | 12 | -1 | / | 29*
Cc1nc(NC2=NCN(CCc3ccccc3)CN2)nc2c(C)cccc12 | -5 | / | -1 | 5 | / | /
CC(C)CCN(C(=O)CCCSc1nc2ccccc2[nH]1)c1c(N)n(Cc2ccccc2)c(=O)[nH]c1=O | / | / | / | / | -4 | /
COc1cccc(C2c3c(C)nn(-c4ccc([N+](=O)[O-])cc4)c3N=C3C(=O)Nc4ccccc4N32)c1 (centres undefined) | -2 | 16 | 3 | -3 | -1 | 30*
CN(CC(=O)NCc1ccccc1)S(=O)(=O)c1cnc[nH]1 | -3 | -9 | -3 | -1 | -15 | 45*
CCOCC(=O)Nc1nc(C)cc(C)n1 | -1 | 69* | 2 | -1 | 7 | 14
CCN(C(=O)CSc1nnnn1-c1ccccc1)c1c(N)n(Cc2ccccc2)c(=O)[nH]c1=O | -5 | -1 | -20 | 0 | 0 | 16
COc1ccc(C(CNC(=O)c2c(C)nn(Cc3ccc(C)cc3)c2Cl)N2CCOCC2)cc1 (centres undefined) | / | / | / | / | -11 | /
CC1CCCC(NS(=O)(=O)c2ccc3c(c2)OCCO3)C1C (centres undefined) | -4 | -1 | -18 | -2 | 162 | 27*
NC(CCCCCP(=O)(c1ccccc1)c1ccccc1)C(=O)O (centres undefined) | 28* | 11 | 0 | 4 | -20 | 12
CN1CCN(c2nc(-c3cccc([N+](=O)[O-])c3)nc3ccccc23)CC1 | 1 | 3 | 25 | 8.6* | 45 | 39*
COC(=O)c1sccc1NC(=O)C1CC2CCC1C2 (centres undefined) | 48* | -2 | 4 | -4 | 4 | 12
COc1ccc2c(C(=O)NCc3ccc4c(c3)OCO4)c(-c3ccc(S(C)(=O)=O)cc3)sc2c1 | / | / | / | / | -9 | /
COc1cc(/C=C2\CCc3c2nc2ccccc2c3C(=O)O)cc(OC)c1OC | -2 | 54* | -27 | 0 | 9 | 2
Cc1cc(C)n(-c2ccc(C(=O)OCC(=O)c3ccc(Br)s3)cc2)n1 | 9.1* | -22 | -41 | 4 | 22 | -2
CCN(CC)CCn1c(=N)n(CC(O)COc2ccccc2)c2ccccc21 (centres undefined) | 1 | 1 | 37* | -1 | 13 | 10
Cc1cc(=O)oc2c(C)c(OCC(=O)NCCCN3CCOCC3)ccc12 | -1 | -6 | -3 | 7.8* | 205 | -7
COc1cccc(CN(C)C(=O)c2ccccc2SCC(=O)N2CCCC2)c1 | / | / | / | / | 16 | /
O=C(Nc1nccs1)c1nc(-c2ccccc2)n(-c2ccccc2)n1 | -3 | 26 | -9 | 0 | 314* | 7
NS(=O)(=O)c1ccc(CNC(=O)Cn2nc(C(F)F)cc2C(F)F)cc1 | / | / | / | / | -5 | /
COc1ccccc1N1CCc2c(C)nc3c(OC)cccc3c21 | -2 | 43 | 1 | 12* | -9 | 33
SMILES | IMP-1 inh | UBC9 SUMO inh | FID counter | VIM-2 inh | Mot1-301 SUMO | NALP1 inh
Cc1ccc(N2C(=O)C3CCCN3C2=S)cc1 (centres undefined) | 0 | 8 | -4 | 0 | 231 | 5
COc1cccc(-c2c(NC(=O)c3ccco3)oc3ccccc3c2=O)c1 | -2 | 22 | -16 | -3 | 519* | 12
COc1ccc(CC(=O)Nc2cccc(-c3ccc4nnc(C)n4n3)c2)cc1 | -3 | 29 | -8 | 4 | 0 | 2
O=c1c(=O)n(O)c2ccccc2n1O | 11* | 19 | 3 | 4 | 50 | -9
COC(=O)CN(c1cc(OC)ccc1OC)S(=O)(=O)c1ccc(OC)c(OC)c1 | -2 | 2 | -10 | -3 | / | 29*
CCOc1ccc(/C=N/NC(=O)c2cc(-c3cccn3C)n[nH]2)cc1 | -4 | 2 | -5 | -4 | 8 | 1

Source: PubChem BioAssay (several laboratories)
